Results on 32 molecules are retold here after ChEMBL document CHEMBL3994636, “New tools in nucleoside toolbox of tick-borne encephalitis virus reproduction inhibitors” (Bioorg Med Chem Lett, 2017).

For orientation: EC50 means the concentration that produces a half-maximal response. As a reminder, the inhibition is the percentage by which the read-out fell short of the control. As a reminder, the CC50 is the concentration at which the toxic effect on the cells reaches its halfway point. Low readings indicate greater toxicity to the cells, high ones lower toxicity to the cells.

For data set [1], the system named is Tick-borne encephalitis virus. Nature of the data set: Antiviral activity against […] Absettarov infected in PEK cells assessed as inhibition of viral reproduction preincubated with virus for 1 hr followed by addition to PEK cells measured after 1 hr by gentian violet staining based plaque reduction assay. It counts as functional, cell-based. A general note: In a plaque reduction assay, fewer plaques than in the control indicate reduced infectivity or spread.

In data set [2] the test system is Tick-borne encephalitis virus. The data set is described as follows: Antiviral activity against […] Absettarov infected in PEK cells assessed as inhibition of viral reproduction at 50 uM preincubated with virus for 1 hr followed by addition to PEK cells measured after 1 hr by gentian violet staining based plaque reduction assay relative to control. It counts as functional.

A short description of data set [3]: Cytotoxicity against PEK cells after 7 days. The conditions noted are these: pig. It counts as cell-based, Sus scrofa.
Data set [4] can be described thus: Cytotoxicity against PEK cells after 24 hrs. It counts as cell-based, Sus scrofa. The conditions noted are these: pig. The method, boiled down:
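PEK (porcine embryo kidney) cells were exposed to compound at 50 μM for 24 h and examined for cytotoxicity.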

Calls of active or inactive are those of the source. The calls are words filed in the database; no cut-off is given here.

For the molecule `OC[C@H]1O[C@@H](n2cnc3c(NCc4ccc5ccccc5c4)ncnc32)[C@H](O)[C@@H]1O`, the concentration giving a half-maximal response (EC50) in data set [1] is greater than 50 µM. In addition, the inhibition entry in data set [2] is “inactive”.

Regarding `OC[C@H]1O[C@@H](n2cnc3c(NCc4ccccc4)ncnc32)[C@H](O)[C@@H]1O` [N6-BENZYLADENOSINE], the EC50 in data set [1] was greater than 50 µM. The molecule also returned a CC50 at 168 h in data set [3] greater than 50 µM. In data set [4], this molecule registered a half-maximal cytotoxic concentration (CC50) at 24 h greater than 50 µM. The inhibition entry in data set [2] was “inactive”.

`c1ccc(CNc2ncnc3nc[nH]c23)cc1` [6-BENZYLAMINOPURINE]: the CC50 at 168 h in data set [3] is greater than 50 µM. Also, the 50% cytotoxic concentration (CC50) at 24 h in data set [4] is greater than 50 µM.

Consider `CC(C)C(=O)Nc1nc2c(ncn2[C@@H]2O[C@H](CO)[C@@H](O)[C@H]2O)c(=O)[nH]1`, for which the half-maximal effective concentration (EC50) in data set [1] is greater than 50 µM. For the same molecule, the inhibition entry in data set [2] is “inactive”.

`C[C@@]1(O)[C@@H](CO)O[C@@H](n2ccc(N)nc2=O)[C@@H]1O`: the concentration giving a half-maximal response (EC50) in data set [1] was greater than 50 µM. For the same molecule, in data set [2], the inhibition entry is “inactive”.

In the case of `Cn1cnc2c(ncn2[C@@H]2O[C@H](CO)[C@@H](O)[C@H]2O)c1=N`, the EC50 in data set [1] is greater than 50 µM. Also, the inhibition entry in data set [2] is “inactive”.

`OC[C@H]1O[C@@H](n2cnc3c(NCc4c5ccccc5cc5ccccc45)ncnc32)[C@H](O)[C@@H]1O`: in data set [1], the EC50 came out at 15 µM. For the same molecule, in data set [3], the CC50 at 168 h was greater than 50 µM. Further, in data set [4], the CC50 at 24 h is greater than 50 µM. Besides, in data set [2], the inhibition at 50 µM is 50%.

Take `C=C(C)[C@@H]1CC=C(CNc2ncnc3c2ncn3[C@@H]2O[C@H](CO)[C@@H](O)[C@H]2O)CC1`: in data set [1], the concentration giving a half-maximal response (EC50) was greater than 50 µM. Besides, the inhibition result in data set [2] is “inactive”.

Consider `CC(C)(C)[Si](C)(C)OC[C@H]1O[C@@H](n2cnc3c(NCc4ccccc4)ncnc32)[C@H](O)[C@@H]1O`, for which, in data set [1], the concentration for a half-maximal effect (EC50) came to 20 µM. Besides, the cytotoxic concentration (CC50) at 168 h in data set [3] was greater than 50 µM. This molecule registered a CC50 at 24 h in data set [4] greater than 50 µM. The inhibition at 50 µM in data set [2] came to 50%.

On to `OC/C=C\CNc1ncnc2c1ncn2[C@@H]1O[C@H](CO)[C@@H](O)[C@H]1O`, for which the 50% effective concentration (EC50) in data set [1] was greater than 50 µM. In data set [2], the inhibition entry is “inactive”.

Take `C=CCC#CCNc1ncnc2c1ncn2[C@@H]1O[C@H](CO)[C@@H](O)[C@H]1O`: the concentration giving a half-maximal response (EC50) in data set [1] was greater than 50 µM. In addition, the inhibition entry in data set [2] is “inactive”.

Consider `OC[C@H]1O[C@@H](n2cnc3c(NCc4ccco4)ncnc32)[C@H](O)[C@@H]1O` [KINETIN RIBOSIDE], for which, in data set [1], the EC50 is greater than 50 µM. Also, the inhibition entry in data set [2] is “inactive”.

Consider `CNc1ncnc2c1ncn2[C@@H]1O[C@H](CO)[C@@H](O)[C@H]1O`, for which, in data set [1], the concentration for a half-maximal effect (EC50) is greater than 50 µM. In addition, in data set [2], the inhibition entry was “inactive”.

For `OC[C@H]1O[C@@H](n2cnc3c(NCC#Cc4ccccc4)ncnc32)[C@H](O)[C@@H]1O`, the concentration for a half-maximal effect (EC50) in data set [1] was greater than 48 µM. Besides, in data set [2], the inhibition entry was “inactive”.

As for `OC[C@H]1O[C@@H](n2cnc3c(NC/C=C/c4ccccc4)ncnc32)[C@H](O)[C@@H]1O`, the concentration giving a half-maximal response (EC50) in data set [1] is greater than 50 µM. Also, the inhibition result in data set [2] is “inactive”.

In the case of `O=C(Nc1ccn(C2O[C@H](CO)[C@@H](O)[C@H]2O)c(=O)n1)c1ccccc1` (stereo partly specified), in data set [1], the half-maximal effective concentration (EC50) is greater than 50 µM. Besides, the inhibition entry in data set [2] was “inactive”.

As for `CC(C)=CCC/C(C)=C/CNc1ncnc2c1ncn2[C@@H]1O[C@H](CO)[C@@H](O)[C@H]1O`, the EC50 in data set [1] is greater than 50 µM. Moreover, the inhibition result in data set [2] is “inactive”.

For `OC[C@H]1O[C@@H](n2cnc3c(NCc4ccc5ccc6cccc7ccc4c5c67)ncnc32)[C@H](O)[C@@H]1O`, the EC50 in data set [1] amounted to 6 µM. Moreover, the cytotoxic concentration (CC50) at 168 h in data set [3] is 9 µM. In data set [4], the CC50 at 24 h is greater than 50 µM. For the same molecule, the inhibition at 50 µM in data set [2] is 50%.

`CC(C)=CCC/C(C)=C\CNc1ncnc2c1ncn2[C@@H]1O[C@H](CO)[C@@H](O)[C@H]1O`: the EC50 in data set [1] was greater than 50 µM. For the same molecule, the inhibition result in data set [2] is “inactive”.

As to `C[C@@]1(O)[C@@H](CO)O[C@@H](n2cnc3c(=O)[nH]c(N)nc32)[C@@H]1O`, the EC50 in data set [1] is greater than 50 µM. Also, the inhibition entry in data set [2] is “inactive”.

`OC[C@H]1O[C@@H](n2cnc3c(NC(c4ccccc4)(c4ccccc4)c4ccccc4)ncnc32)[C@H](O)[C@@H]1O`: the 50% effective concentration (EC50) in data set [1] is greater than 50 µM. Also, the inhibition result in data set [2] is “inactive”.

For `CC(C)=CCNc1ncnc2c1ncn2[C@@H]1O[C@H](CO)[C@@H](O)[C@H]1O` [RIBOPRINE], in data set [1], the concentration giving a half-maximal response (EC50) was greater than 50 µM. In addition, in data set [2], the inhibition result was “inactive”.

Consider `C#CCNc1ncnc2c1ncn2[C@@H]1O[C@H](CO)[C@@H](O)[C@H]1O`, for which the EC50 in data set [1] was greater than 50 µM. The inhibition entry in data set [2] is “inactive”.

With `O=C(Nc1nc2c(ncn2[C@@H]2O[C@H](CO)[C@@H](O)[C@H]2O)c(=O)[nH]1)c1ccccc1`, the EC50 in data set [1] was greater than 50 µM. In addition, the inhibition entry in data set [2] was “inactive”.

For `c1ccc(CNc2ncnc3[nH]cnc23)cc1` [6-BENZYLAMINOPURINE], the EC50 in data set [1] was greater than 50 µM. Moreover, the inhibition result in data set [2] is “inactive”.

For `C[C@@]1(O)[C@@H](CO)O[C@@H](n2ccc(=O)[nH]c2=O)[C@@H]1O`, the EC50 in data set [1] was greater than 50 µM. Further, the inhibition entry in data set [2] was “inactive”.

On to `CC(C)[Si](OC[C@H]1O[C@@H](n2cnc3c(NCc4ccccc4)ncnc32)[C@H](O)[C@@H]1O)(C(C)C)C(C)C`, for which, in data set [1], the 50% effective concentration (EC50) amounted to 5 µM. In addition, the CC50 at 168 h in data set [3] is greater than 50 µM. Moreover, the CC50 at 24 h in data set [4] was greater than 50 µM. Besides, the inhibition at 50 µM in data set [2] worked out at 50%.

On to `O[C@@H]1[C@H](O)[C@@H](COC(c2ccccc2)(c2ccccc2)c2ccccc2)O[C@H]1n1cnc2c(NCc3ccccc3)ncnc21`, for which the EC50 in data set [1] amounted to 2 µM. The molecule further came in with a 50% cytotoxic concentration (CC50) at 168 h in data set [3] of 9 µM. In data set [4], this molecule returned a CC50 at 24 h greater than 50 µM. For the same molecule, in data set [2], the inhibition at 50 µM came out at 50%.

Turning to `Cc1cn([C@@H]2O[C@H](CO)[C@@](C)(O)[C@H]2O)c(=O)[nH]c1=O`, the EC50 in data set [1] is greater than 50 µM. Besides, the inhibition result in data set [2] was “inactive”.

For the molecule `CC1(C)[C@H]2CC=C(CNc3ncnc4c3ncn4[C@@H]3O[C@H](CO)[C@@H](O)[C@H]3O)[C@@H]1C2`, in data set [1], the concentration for a half-maximal effect (EC50) is greater than 50 µM. Further, in data set [2], the inhibition entry is “inactive”.

Turning to `C[n+]1cn([C@@H]2O[C@H](CO)[C@@H](O)[C@H]2O)c2nc(N)nc([O-])c21`, the concentration giving a half-maximal response (EC50) in data set [1] was greater than 50 µM. In addition, in data set [2], the inhibition entry was “inactive”.

Consider `OC[C@H]1O[C@@H](n2cnc3c(NC4CCCCC4)ncnc32)[C@H](O)[C@@H]1O`, for which, in data set [1], the concentration for a half-maximal effect (EC50) is greater than 50 µM. The inhibition result in data set [2] is “inactive”.
